# From PubChem
# Rows were chosen to be rich in hits. Some 4.9% of all compounds tested hit in one or more screens of this group.
# STAT1 blocker: inhibitors of IFN-gamma induced STAT1 signaling | NIH 3T3 STAT1-luciferase reporter, luminescence | AID 920 | inhibition, % at 5.5 µM | 0.35% of 200,000 active;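 active = inhibition above a set limit, the mean inhibition across all tested compounds plus 3 SD, cut at about 34% in these data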;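 also: 0% = IFN-gamma with DMSO and 100% = IFN-gamma with 300 µM nifuroxazide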
# APP 5'UTR act: APP 5'UTR luciferase reporter activation | activation, % at 2 µM | SH-SY5Y APP 5'UTR luciferase reporter, luminescence; zero percent = DMSO vehicle wells | 1% of 190,000 active | AID 1276;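 active = activation above a set limit, based on mean plus 3 SD of controls, cut at about 140% in these data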
# STAT3 inh: reduces IL-6 driven STAT3 reporter signal; U3A cells, IL-6 STAT3-luciferase reporter, luminescence; host cell line lacks STAT1; inhibition, % at 5.5 µM; 0.89% of 190,000 active; AID 862;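 active = inhibition above the mean inhibition across all screened compounds plus 3 SD, cut at about 44% in these data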;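 also: 0% = DMSO only wells and 100% = 100 µM nifuroxazide control wells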
# STAT3 activator: increases IL-6 driven STAT3 reporter signal; U3A cells, IL-6 STAT3-luciferase reporter, luminescence; 100% = signal with IL-6 EC80 alone; activation (% of control), % at 5.6 µM; 0.91% of 190,000 active; AID 871;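 active = activation above the screen-wide mean of compound activation plus 3 SD, cut at about 130% in these data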;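 also: 0% = background luminescence of wells with medium and substrate only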
#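 Material: STAT1-lacking human U3A cells, STAT3 luciferase reporter | Benchmarks: IL-6-only wells as 100% reference | Probe or stimulus: IL-6 (33 ng/mL) | Timing: Compound 1 h, then IL-6 6 h at 37 °C | Detection: Luminescence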
# STAT1 activator: increases IFN-gamma driven STAT1 reporter signal; NIH 3T3 STAT1-luciferase reporter, luminescence; 100% = IFN-gamma alone, no compound; activation (% of control), % at 5.5 µM; AID 932; 2.6% of 200,000 active;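 active = activation above the screen-wide mean activation plus 3 SD, cut at about 130% in these data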;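 also: raw ratio to IFN-gamma control signal so 100% means no change and 0% no light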
# NF-kB neuron act: raises NF-kB expression in human neuronal cells | NF-kB reporter expression; hits give high values | fold change at 12.5 µM | 1.6% of 190,000 active; in the data active = fold change above about 3.3
# * marks the source's active call; other numbers are inactive results; . = no result given.
SMILES,STAT1 blocker,APP 5'UTR act,STAT3 inh,STAT3 activator,STAT1 activator,NF-kB neuron act
CCOC(=O)C1(Cc2ccccc2Cl)CCN(C(=O)c2cnccn2)CC1,-57,42,-7,110,149*,2.7
CC(=O)Nc1ccccc1NC(=O)c1ccccc1,-1,9,3,103,99,1
Cc1ccc(NC(=O)/C=C/c2ccco2)nc1,-54,-89,-13,111,147*,0.89
CCCc1ccc(OCc2ccc(C(=O)Nc3cccc(C)n3)o2)c(OC)c1,-43,8,8,99,138*,1.1
Cc1cccc(NC(=O)Cn2cnc3c(oc4nc5c(cc43)COC(C)(C)C5)c2=O)c1,1,20,17,88,99,1.1
O=C(N/N=C/c1ccc(C(F)(F)F)cc1)c1ccc(O)cc1,-14,33,14,91,112,1.8
Cc1ccc(-c2nnc(CSc3nc4cc5c(cc4cc3C)OCO5)o2)cc1,-2,15,2,101,102,4*
Clc1ccc(/C=N/Nc2nn[nH]n2)cc1,3,7,2,101,95,1.4
O=C(NCC1CCCO1)c1ccc2c(=O)n(CC3CCCO3)c(SCC(=O)N3CCCC3)nc2c1 (configuration not stated),-15,-2,4,97,115,0.84
O=C(CSC1=NCCN1)Nc1cccc([N+](=O)[O-])c1,-37,2,3,99,133*,0.82
Cc1cc(N2CCN(C)CC2)nc2ccc(NC(=S)N3CCN(c4ccccn4)CC3)cc12,5,13,-2,101,95,0.59
Cc1ccc(-n2c(SCC(=O)N3CCCc4ccccc43)nnc2-c2cccnc2)c(C)c1,0,-25,20,85,100,0.72
COc1ccc(NC(=O)c2oc3ccccc3c2NC(=O)c2ccc3c(c2)OCO3)cc1,3,-6,22,84,97,0.48
CN1C/C(=C\c2ccc(N3CCOCC3)cc2)C(=O)/C(=C/c2ccc(N3CCOCC3)cc2)C1,-1,4,-4,108,101,1.1
Cc1cc(C)cc(OCC(=O)OCC(=O)c2ccc3c(c2)NC(=O)CO3)c1,-10,.,-6,103,109,3.6*
O=C(CSc1nc(-c2ccccc2)ns1)N1CCOCC1,-47,116,18,94,142*,3
COCCN1Cc2c(sc(C)c2C)N(C(=O)c2ccccc2)C1,-10,52,-32,138*,109,2.5
COC(=O)c1ccccc1NC(=O)COc1ccc(S(=O)(=O)NC(C)C)cc1,1,0,12,95,97,0.61
Cc1ccc(N2C(=O)C3N=NN(CC(=O)N4N=C(c5ccccc5)CC4c4ccccc4)C3C2=O)cc1 (configuration not stated),3,-2,-4,103,98,1.1
O=C(Nc1nc(-c2ccccn2)cs1)c1ccc(Cl)s1,0,-77,-10,108,101,2
CC(=NC1CCCCC1)C1=C(O)c2ccccc2C1=O,-53,132,-4,110,148*,.
O=C(Nc1cccc(C(F)(F)F)c1)c1ccco1,-2,2,18,88,102,1.4
CN1CCN(CC(=O)Nc2nc(-c3ccccc3)cs2)CC1,4,12,8,100,96,0.95
CCOC(=O)c1csc(NC(=O)c2ccccc2)n1,-40,144*,18,92,136*,3.6*
Cc1cc(C)n(-c2ccc(Cl)c(C(=O)Nc3ccc(OC(F)(F)F)cc3)n2)n1,6,-17,-8,104,97,1
SMILES,STAT1 blocker,APP 5'UTR act,STAT3 inh,STAT3 activator,STAT1 activator,NF-kB neuron act
Cc1cccnc1NC(=O)Cn1nc(-c2ccccc2)oc1=S,-19,170*,6,98,117,4.2*
Cn1c(Cl)cnc1C1CC(=O)c2cc(Cl)ccc2O1 (configuration not stated),-3,-27,4,103,103,4.7*
O=C1C2C3C=CC(C3)C2C(=O)N1c1ccncc1 (configuration not stated),1,-3,2,102,99,1.1
Cc1ccc(OCc2nc(-c3ccccn3)n[nH]2)cc1,9,26,-2,106,91,13*
Cc1ccc(Nc2nc(C)cs2)cc1,-35,199*,20,85,130*,0.94
Cc1cnc(NC(=O)c2cc3ccccc3o2)s1,43*,95,60*,53,59,3.3
O=C(OCc1nc2ccccc2s1)c1cccc(S(=O)(=O)N2CCOCC2)c1,-33,52,-40,139*,130*,0.97
Cc1ccc(-c2cc(C(F)F)n3ncc(C(=O)N4CCCCC4c4cccnc4)c3n2)cc1 (configuration not stated),7,-15,14,90,91,1.1
CCOC(=O)Cn1cnc(-c2ccc([N+](=O)[O-])cc2)c1,-41,14,-9,107,136*,1.6
O=C(N/N=C/c1cccc(O)c1)c1csc2ccccc12,-2,14,8,93,102,1.6
CC(C)c1ccc(/C=C/C(=O)Nc2nncs2)cc1,-47,134,18,85,145*,7*
O=C(O)c1ccc(Nc2nc3c(s2)CCCC3)cc1,69*,65,80*,32,36,3.5*
CN(C)c1ccc(/C=N/NC(=O)c2ccnn2C)cc1,-26,46,21,87,122,4.4*
Cc1cc(C(=O)NCC(=O)OCC(=O)N(C(C)C)C(C)C)ccc1[N+](=O)[O-],1,3,6,99,99,1
CN(C)/C=N/c1ncc(C(=O)c2ccccc2)s1,-32,76,0,109,129*,2.5
COc1cc(C(=O)N/N=C/c2sc(N3CCOCC3)nc2-c2ccccc2)cc(OC)c1OC,1,-17,7,100,98,1
O=C(Nc1nc(-c2ccc(F)c(F)c2)cs1)c1ccc(OCC2CCCO2)cc1 (configuration not stated),-11,24,1,95,110,0.99
CCCCCCSc1nsc(NC(=O)CC(C)C)n1,-8,42,9,96,107,1.4
COc1nc(C)ccc1-c1noc(-c2ccco2)n1,-33,182*,27,80,140*,4.6*
CCCc1ccc(C#N)c(SC2CC(=O)N(c3ccc(OC)cc3)C2=O)n1 (configuration not stated),-4,4,1,103,102,1.1
CCOc1cc(NC(=S)NCCCN2CCOCC2)c(OCC)cc1NC(=O)c1cccs1,1,14,1,102,97,1
CCOC(=O)c1sc(=NC(=O)c2ccccc2)n(C)c1C,-41,180*,-28,132,138*,6.7*
Cc1c(-c2ccc(Br)cc2)nc2ccccn12,-53,129,-14,118,148*,2.4
COc1ccc(OCc2cccc(C(=O)Nc3cc(C)on3)c2)cc1,58*,66,69*,44,53,2.7
Cc1ccc(-c2cc(-c3ccccc3Cl)[nH]n2)c(O)c1,-3,171*,-18,118,102,9.8*
O=C(O)CCn1nnc(-c2cccs2)n1,0,-4,8,97,100,1.3
CC(=O)Oc1cccc(N2C(=O)c3ccc(C(=O)Nc4c[nH]c(=O)[nH]c4=O)cc3C2=O)c1,-5,-5,5,97,103,1
O=C(NCCCN1CCOCC1)c1ccc(CSCc2cccc(Cl)c2)o1,2,14,2,101,97,1.4
